Test results as given in ChEMBL document CHEMBL1132418, “Structure-immunosuppressive activity relationships of new analogues of 15-deoxyspergualin. 1. Structural modifications of the hydroxyglycine moiety” (1999).

These compounds were tested on Mus musculus (assay: In vivo immunosuppressive activity at a dose of 1 mg/kg in mouse GVHD (graft-versus-host disease) model and the mean survival days evaluated.).
Format: functional
Outline: (§1)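 Mouse GVHD model. Compounds were dissolved in aqueous solution and given i.p. on days 1 to 10 (day 6 omitted), first at 3 mg/kg/day and then at 1 mg/kg/day. Survival was followed to day 60 after cell injection and reported as mean survival in days ± deviation.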
COC(C(=O)NCCCCCCN=C(N)N)C(=O)NCCCCNCCCN (configuration not stated) gave a Mean survival of 27 days. NCCCNCCCCNC(=O)NCC(=O)NCCCCCCN=C(N)N showed a Mean survival of 42 days. Work on NCCCNCCCCNC(=O)C(F)C(=O)NCCCCCCN=C(N)N (configuration not stated) yielded a Mean survival of 18 days. Work on NCCCNCCCCOC(=O)NCC(=O)NCCCCCCN=C(N)N yielded a Mean survival of 55 days. For N=C(N)NCCCCCCNC(=O)COC(=O)NCCCCNCCCN [TRESPERIMUS], the Mean survival was 46 days. For NCCCNCCCCNC(=O)CC(=O)NCCCCCCN=C(N)N, the Mean survival was 53 days. With NCCCNCCCCOC(=O)NCNC(=O)CCCCCCN=C(N)N the Mean survival was 32 days. Compound NCCCNCCCCNC(=O)C(=O)NCCCCCCN=C(N)N has a Mean survival of 53 days. In the case of N=C(N)NCCCCCCC(=O)NC(O)C(=O)NCCCCNCCCN (configuration not stated) [GUSPERIMUS], the Mean survival is reported as 38 days. For NCCCNCCCCNC(=O)C(O)C(=O)NCCCCCCN=C(N)N (configuration not stated), the Mean survival was 12 days.

Each compound was assayed on Mus musculus (assay: In vivo immunosuppressive activity in mouse GVHD (graft-versus-host disease) model and the mean survival days evaluated (dose of 3 mg/kg)).
Format: functional
Outline: as §1
In the case of NCCCNCCCCNC(=O)C(C(=O)NCCCCCCN=C(N)N)c1ccccc1 (configuration not stated), the Mean survival is reported as 19 days. With CN(CCCCCCN=C(N)N)C(=O)CC(=O)NCCCCNCCCN the Mean survival was 14 days. For COC(C(=O)NCCCCCCN=C(N)N)C(=O)NCCCCNCCCN (configuration not stated), the Mean survival was 55 days. Work on NCCCNCCCCNC(=O)NCC(=O)NCCCCCCN=C(N)N yielded a Mean survival of 48 days. NCCCNCCCCNC(=O)C(F)C(=O)NCCCCCCN=C(N)N (configuration not stated) showed a Mean survival of 60 days. CN(CCCCNCCCN)C(=O)CC(=O)NCCCCCCN=C(N)N was tested, and the Mean survival was 12 days. CC(=O)NC(C(=O)NCCCCCCN=C(N)N)C(=O)NCCCCNCCCN (configuration not stated) showed a Mean survival of 16 days. CN(CCCCCCN=C(N)N)C(=O)COC(=O)NCCCCNCCCN was tested, and the Mean survival was 14 days. In the case of NCCCNCCCCNC(=O)CCCCCCCCCN=C(N)N, the Mean survival is reported as 16 days. For NCCCNCCCCOC(=O)NCC(=O)NCCCCCCN=C(N)N, the Mean survival was 48 days. For N=C(N)NCCCCCCNC(=O)COC(=O)NCCCCNCCCN [TRESPERIMUS], the Mean survival was 58 days. With NCCCNCCCCNC(=O)COC(=O)NCCCCCCN=C(N)N the Mean survival was 13 days. Work on NCCCNCCCCNC(=O)CC(=O)NCCCCCCN=C(N)N yielded a Mean survival of 52 days. Compound NCCCNCCCCNC(=O)C(N)C(=O)NCCCCCCN=C(N)N (configuration not stated) has a Mean survival of 16 days. Work on NCCCNCCCCNC(=O)OCCNCCCCCCN=C(N)N yielded a Mean survival of 34 days. For NCCCNCCCCNC(=O)CCCC(=O)NCCCCCCN=C(N)N, the Mean survival was 15 days. Work on NCCCNCCCCNC(=O)C(CO)(CO)C(=O)NCCCCCCN=C(N)N yielded a Mean survival of 17 days. NCCCNCCCCNCCC(=O)NCCCCCCN=C(N)N was tested, and the Mean survival was 13 days. For COC(OC)(C(=O)NCCCCCCN=C(N)N)C(=O)NCCCCNCCCN, the Mean survival was 12 days. NCCCNCCCCNC(=O)SCC(=O)NCCCCCCN=C(N)N was tested, and the Mean survival was 17 days. With NCCCNCCCCNC(=O)NCCC(=O)NCCCCCCN=C(N)N the Mean survival was 15 days. In the case of NCCCNCCCCNC(=O)C(OCc1ccccc1)C(=O)NCCCCCCN=C(N)N (configuration not stated), the Mean survival is reported as 14 days. With NCCCNCCCCOC(=O)NCNC(=O)CCCCCCN=C(N)N the Mean survival was 58 days. In the case of CN(CC(=O)NCCCCCCN=C(N)N)C(=O)NCCCCNCCCN, the Mean survival is reported as 17 days. CCC(C(=O)NCCCCCCN=C(N)N)C(=O)NCCCCNCCCN (configuration not stated) gave a Mean survival of 19 days. NCCCNCCCCNC(=O)C(Cc1ccccc1)C(=O)NCCCCCCN=C(N)N (configuration not stated) showed a Mean survival of 16 days. Work on CN(CCCCNCCCN)C(=O)OCC(=O)NCCCCCCN=C(N)N yielded a Mean survival of 15 days. NCCCNCCCCNS(=O)(=O)CC(=O)NCCCCCCN=C(N)N showed a Mean survival of 15 days. With NCCCNCCCCNC(=O)OCCC(=O)NCCCCCCN=C(N)N the Mean survival was 13 days. In the case of NCCCNCCCCNC(=O)C(=O)NCCCCCCN=C(N)N, the Mean survival is reported as 34 days. For N=C(N)NCCCCCCC(=O)NC(O)C(=O)NCCCCNCCCN (configuration not stated) [GUSPERIMUS], the Mean survival was 57 days. With NCCCNCCCCNC(=O)CCC(=O)NCCCCCCN=C(N)N the Mean survival was 16 days. CC(C)(C(=O)NCCCCCCN=C(N)N)C(=O)NCCCCNCCCN gave a Mean survival of 15 days. NCCCNCCCCNC(=O)CNC(=O)NCCCCCCN=C(N)N showed a Mean survival of 24 days. For NCCCNCCCCNC(=O)/C=C/C(=O)NCCCCCCN=C(N)N, the Mean survival was 17 days. NCCCNCCCCCC(=O)NCC(=O)NCCCCCCN=C(N)N gave a Mean survival of 18 days. NCCCNCCCCNC(=O)C(O)C(=O)NCCCCCCN=C(N)N (configuration not stated) gave a Mean survival of 53 days. NCCCNCCCCNC(=O)C(O)CC(=O)NCCCCCCN=C(N)N (configuration not stated) was tested, and the Mean survival was 15 days. NCCCNCCCCNC(=O)/C=C\C(=O)NCCCCCCN=C(N)N gave a Mean survival of 17 days. Compound CC(C(=O)NCCCCCCN=C(N)N)C(=O)NCCCCNCCCN (configuration not stated) has a Mean survival of 16 days. In the case of NCCCNCCCCC(=O)NCC(=O)NCCCCCCN=C(N)N, the Mean survival is reported as 22 days.

Species on record: Rattus norvegicus
Experiment: Compound is evaluated for prevention of graft rejection after heart allotransplantation in the dark agouti Lewis rat combination.
Format: functional
Outline: (§2)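 Dark Agouti donor hearts transplanted into Lewis rat recipients (fully histoincompatible; high-responder recipient). Compounds given daily i.p. at 6 mg/kg/day for 10 days, starting 1 day after surgery. Graft survival recorded for each animal in days and reported as mean ± SD, with a statistical comparison against controls.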
NCCCNCCCCNC(=O)NCC(=O)NCCCCCCN=C(N)N gave a Mean survival of 12 days.

What follows are compounds tested on Rattus norvegicus (assay: Compound (6 mg/kg) is evaluated for prevention of graft rejection after heart allotransplantation in the Dark Agouti to Lewis rat combination.).
Format: functional
Outline: as §2
For N=C(N)NCCCCCCNC(=O)COC(=O)NCCCCNCCCN [TRESPERIMUS], the Mean survival was 54 days. Work on NCCCNCCCCNC(=O)CC(=O)NCCCCCCN=C(N)N yielded a Mean survival of 9 days. For NCCCNCCCCNC(=O)C(=O)NCCCCCCN=C(N)N, the Mean survival was 12 days. With N=C(N)NCCCCCCC(=O)NC(O)C(=O)NCCCCNCCCN (configuration not stated) [GUSPERIMUS] the Mean survival was 38 days. In the case of NCCCNCCCCNC(=O)C(O)C(=O)NCCCCCCN=C(N)N (configuration not stated), the Mean survival is reported as 33 days.
